Measurements from ChEMBL document CHEMBL5303300, “EUbOPEN Chemogenomics Library - Multiplex” (2023).
Values joined by “and” are separate entries in the source; they are usually repeats but may differ in a detail not shown here. Identical values can stand only once.

Tested on: HEK-293T
Experiment: Multiplex assay against HEK293T
Type: toxicity, cell-based
Details: human, number of replicates 2
In short: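 Cells stained live at seeding with Hoechst33342, BioTracker Green Microtubule Cytoskeleton Dye, MitoTracker Red and Annexin V Alexa Fluor 680 were imaged on a CQ1 microscope at 37°C and 5% CO2 after compound addition. Their classification by CellPathfinder machine-learning gating ran from Hoechst high-intensity objects versus normal cells, to healthy, pyknosed or fragmented nuclei among normal cells, to mitotic or apoptotic among pyknosed cells. Tubulin, mitochondrial-mass and membrane-permeability phenotypes are per cents of healthy-nucleus cells.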

[1] = 12 h, 1 µM, compound concentration 1 uM
[2] = 12 h, 10 µM, compound concentration 10 uM
[3] = 24 h, 1 µM, compound concentration 1 uM
[4] = 24 h, 10 µM, compound concentration 10 uM
[5] = 48 h, 1 µM, compound concentration 1 uM
[6] = 48 h, 10 µM, compound concentration 10 uM

In the case of `O=C1NC(=O)C(c2ccccc2[N+](=O)[O-])=C1Nc1ccc(O)c(Cl)c1`, the “Population Apoptotic (%)” value [1] is reported as 41% and 45%, the “Population Fragmented Nuclei (%)” value [1] is reported as 4% and 2% and the “Population Healthy Nuclei (%)” value [1] is reported as 82% and 83%. For the same molecule, the “Population Hoechst High Intensity Objects (%)” value [1] was 6% and 3%, the “Population Membrane Permeable-Phenotype (%)” value [1] was 2% and the “Population Mitochondria Different-Phenotype (%)” value [1] was 11% and 12%. The “Population Mitotic Cells (%)” value [1] was 58% and 54%, the “Population Normal (%)” value [1] was 93% and 96% and the “Population Pyknosed Nuclei (%)” value [1] was 13%. For the same molecule, the “Population Tubulin-Different-Phenotype (%)” value [1] was 41%, the “Total Cell Count” value [1] was 694 and 574 and the “Population Apoptotic (%)” value [2] was 32% and 38%. For the same molecule, the “Population Fragmented Nuclei (%)” value [2] was 6% and 5%, the “Population Healthy Nuclei (%)” value [2] was 82% and 87% and the “Population Hoechst High Intensity Objects (%)” value [2] was 4% and 7%. The “Population Membrane Permeable-Phenotype (%)” value [2] was 6% and 4%, the “Population Mitochondria Different-Phenotype (%)” value [2] was 8% and 5% and the “Population Mitotic Cells (%)” value [2] was 67% and 61%. The “Population Normal (%)” value [2] was 95% and 92%, the “Population Pyknosed Nuclei (%)” value [2] was 11% and 7% and the “Population Tubulin-Different-Phenotype (%)” value [2] was 34% and 31%. The “Total Cell Count” value [2] was 496 and 670, the “Population Apoptotic (%)” value [3] was 40% and 37% and the “Population Fragmented Nuclei (%)” value [3] was 4% and 3%. For the same molecule, the “Population Healthy Nuclei (%)” value [3] was 86% and 88%, the “Population Hoechst High Intensity Objects (%)” value [3] was 5% and 7% and the “Population Membrane Permeable-Phenotype (%)” value [3] was 2%. The “Population Mitochondria Different-Phenotype (%)” value [3] was 3% and 5%, the “Population Mitotic Cells (%)” value [3] was 59% and 62% and the “Population Normal (%)” value [3] was 94% and 92%. For the same molecule, the “Population Pyknosed Nuclei (%)” value [3] was 8%, the “Population Tubulin-Different-Phenotype (%)” value [3] was 22% and 24% and the “Total Cell Count” value [3] was 1100 and 894. For the same molecule, the “Population Apoptotic (%)” value [4] was 26% and 19%, the “Population Fragmented Nuclei (%)” value [4] was 4% and 8% and the “Population Healthy Nuclei (%)” value [4] was 89% and 83%. The “Population Hoechst High Intensity Objects (%)” value [4] was 5% and 7%, the “Population Membrane Permeable-Phenotype (%)” value [4] was 5% and 3% and the “Population Mitochondria Different-Phenotype (%)” value [4] was 2% and 1%. For the same molecule, the “Population Mitotic Cells (%)” value [4] was 73% and 80%, the “Population Normal (%)” value [4] was 94% and 92% and the “Population Pyknosed Nuclei (%)” value [4] was 6% and 7%. For the same molecule, the “Population Tubulin-Different-Phenotype (%)” value [4] was 14% and 18%, the “Total Cell Count” value [4] was 721 and 1015 and the “Population Apoptotic (%)” value [5] was 14% and 15%. The “Population Fragmented Nuclei (%)” value [5] was 13% and 9%, the “Population Healthy Nuclei (%)” value [5] was 83% and 87% and the “Population Hoechst High Intensity Objects (%)” value [5] was 7% and 9%. For the same molecule, the “Population Membrane Permeable-Phenotype (%)” value [5] was 5% and 4%, the “Population Mitochondria Different-Phenotype (%)” value [5] was 0% and the “Population Mitotic Cells (%)” value [5] was 85% and 84%. The “Population Normal (%)” value [5] was 92% and 90%, the “Population Pyknosed Nuclei (%)” value [5] was 2% and 3% and the “Population Tubulin-Different-Phenotype (%)” value [5] was 12% and 11%. For the same molecule, the “Total Cell Count” value [5] was 2762 and 1997, the “Population Apoptotic (%)” value [6] was 11% and 2% and the “Population Fragmented Nuclei (%)” value [6] was 14% and 21%. For the same molecule, the “Population Healthy Nuclei (%)” value [6] was 82% and 77%, the “Population Hoechst High Intensity Objects (%)” value [6] was 6% and 9% and the “Population Membrane Permeable-Phenotype (%)” value [6] was 7% and 8%. For the same molecule, the “Population Mitochondria Different-Phenotype (%)” value [6] was 0%, the “Population Mitotic Cells (%)” value [6] was 88% and 97% and the “Population Normal (%)” value [6] was 93% and 90%. For the same molecule, the “Population Pyknosed Nuclei (%)” value [6] was 3% and 1%, the “Population Tubulin-Different-Phenotype (%)” value [6] was 7% and the “Total Cell Count” value [6] was 1557 and 2547.

`COc1ccccc1-c1cc(Nc2cccc(CS(N)(=O)=O)c2)ncn1` was tested, and the “Population Apoptotic (%)” value [1] was 35% and 36%, the “Population Fragmented Nuclei (%)” value [1] was 4% and 2% and the “Population Healthy Nuclei (%)” value [1] was 85%. For the same molecule, the “Population Hoechst High Intensity Objects (%)” value [1] was 6% and 7%, the “Population Membrane Permeable-Phenotype (%)” value [1] was 3% and 5% and the “Population Mitochondria Different-Phenotype (%)” value [1] was 15% and 14%. The “Population Mitotic Cells (%)” value [1] was 64%, the “Population Normal (%)” value [1] was 93% and 92% and the “Population Pyknosed Nuclei (%)” value [1] was 10% and 12%. For the same molecule, the “Population Tubulin-Different-Phenotype (%)” value [1] was 56% and 48%, the “Total Cell Count” value [1] was 807 and 675 and the “Population Apoptotic (%)” value [2] was 32% and 34%. The “Population Fragmented Nuclei (%)” value [2] was 4% and 5%, the “Population Healthy Nuclei (%)” value [2] was 87% and 84% and the “Population Hoechst High Intensity Objects (%)” value [2] was 7%. The “Population Membrane Permeable-Phenotype (%)” value [2] was 3%, the “Population Mitochondria Different-Phenotype (%)” value [2] was 26% and 28% and the “Population Mitotic Cells (%)” value [2] was 67% and 65%. The “Population Normal (%)” value [2] was 92%, the “Population Pyknosed Nuclei (%)” value [2] was 8% and 10% and the “Population Tubulin-Different-Phenotype (%)” value [2] was 61% and 74%. For the same molecule, the “Total Cell Count” value [2] was 665 and 582, the “Population Apoptotic (%)” value [3] was 35% and 34% and the “Population Fragmented Nuclei (%)” value [3] was 5% and 4%. The “Population Healthy Nuclei (%)” value [3] was 86% and 88%, the “Population Hoechst High Intensity Objects (%)” value [3] was 6% and 8% and the “Population Membrane Permeable-Phenotype (%)” value [3] was 3% and 2%. The “Population Mitochondria Different-Phenotype (%)” value [3] was 4% and 5%, the “Population Mitotic Cells (%)” value [3] was 64% and 65% and the “Population Normal (%)” value [3] was 93% and 91%. The “Population Pyknosed Nuclei (%)” value [3] was 7%, the “Population Tubulin-Different-Phenotype (%)” value [3] was 36% and the “Total Cell Count” value [3] was 1151 and 990. For the same molecule, the “Population Apoptotic (%)” value [4] was 47% and 40%, the “Population Fragmented Nuclei (%)” value [4] was 2% and 1% and the “Population Healthy Nuclei (%)” value [4] was 90%. The “Population Hoechst High Intensity Objects (%)” value [4] was 4% and 5%, the “Population Membrane Permeable-Phenotype (%)” value [4] was 5% and 6% and the “Population Mitochondria Different-Phenotype (%)” value [4] was 20% and 19%. For the same molecule, the “Population Mitotic Cells (%)” value [4] was 52% and 60%, the “Population Normal (%)” value [4] was 95% and 94% and the “Population Pyknosed Nuclei (%)” value [4] was 6% and 7%. For the same molecule, the “Population Tubulin-Different-Phenotype (%)” value [4] was 69% and 75%, the “Total Cell Count” value [4] was 861 and 783 and the “Population Apoptotic (%)” value [5] was 11% and 13%. The “Population Fragmented Nuclei (%)” value [5] was 11% and 8%, the “Population Healthy Nuclei (%)” value [5] was 85% and 88% and the “Population Hoechst High Intensity Objects (%)” value [5] was 8% and 9%. For the same molecule, the “Population Membrane Permeable-Phenotype (%)” value [5] was 5% and 3%, the “Population Mitochondria Different-Phenotype (%)” value [5] was 0% and the “Population Mitotic Cells (%)” value [5] was 88% and 86%. For the same molecule, the “Population Normal (%)” value [5] was 91% and 90%, the “Population Pyknosed Nuclei (%)” value [5] was 3% and the “Population Tubulin-Different-Phenotype (%)” value [5] was 15% and 16%. For the same molecule, the “Total Cell Count” value [5] was 2772 and 2160, the “Population Apoptotic (%)” value [6] was 34% and 35% and the “Population Fragmented Nuclei (%)” value [6] was 8% and 5%. For the same molecule, the “Population Healthy Nuclei (%)” value [6] was 86% and 90%, the “Population Hoechst High Intensity Objects (%)” value [6] was 6% and the “Population Membrane Permeable-Phenotype (%)” value [6] was 3%. For the same molecule, the “Population Mitochondria Different-Phenotype (%)” value [6] was 7% and 8%, the “Population Mitotic Cells (%)” value [6] was 65% and 64% and the “Population Normal (%)” value [6] was 93%. The “Population Pyknosed Nuclei (%)” value [6] was 4% and 3%, the “Population Tubulin-Different-Phenotype (%)” value [6] was 51% and 50% and the “Total Cell Count” value [6] was 1254 and 1055.
